Data on 23 compounds can be found in ChEMBL document CHEMBL1127378, “Influence of lipophilicity on the biological activity of cyclic pseudopeptide NK-2 receptor antagonists” (J Med Chem, 1994).

Assay [1] has as its target T1, Substance-K receptor (Oryctolagus cuniculus, UniProt P79218).
T1 sequence (P79218 whole entry): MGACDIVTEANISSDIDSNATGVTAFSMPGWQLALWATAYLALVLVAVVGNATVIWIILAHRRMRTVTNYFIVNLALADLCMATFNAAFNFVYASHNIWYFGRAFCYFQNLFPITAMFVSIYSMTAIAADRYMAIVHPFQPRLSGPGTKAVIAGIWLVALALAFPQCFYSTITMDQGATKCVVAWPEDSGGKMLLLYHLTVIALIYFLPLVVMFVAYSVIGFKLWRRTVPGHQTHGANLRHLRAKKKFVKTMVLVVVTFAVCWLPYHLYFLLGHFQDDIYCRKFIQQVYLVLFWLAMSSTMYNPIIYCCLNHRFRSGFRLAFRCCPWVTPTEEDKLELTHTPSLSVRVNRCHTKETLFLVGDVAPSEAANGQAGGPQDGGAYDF
Nature of the assay: Antagonist activity at NK-2 tachykinin receptors in rabbit pulmonary artery. It counts as functional. The note with it: for Kb: read-out: pA2 (converted). Summed up:
(§1)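 Isolated tissues from male New Zealand rabbits (2.5-3 kg) or male Syrian golden hamsters (90-130 g). Endothelium-denuded pulmonary artery strips (rabbit) or tracheal rings (hamster) were used for isometric tension in oxygenated (96% O2/4% CO2) Krebs. Thiorphan, captopril and bestatin were added 15 min before agonist. Cumulative NKA curves were repeated after 15 min antagonist incubation, with one concentration per experiment and at least three concentrations. pA2 came from constrained Schild plots (≥9 experiments).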

The target in assay [2] is T2, Substance-K receptor (Mesocricetus auratus, UniProt P51144).
T2 sequence (P51144 whole entry): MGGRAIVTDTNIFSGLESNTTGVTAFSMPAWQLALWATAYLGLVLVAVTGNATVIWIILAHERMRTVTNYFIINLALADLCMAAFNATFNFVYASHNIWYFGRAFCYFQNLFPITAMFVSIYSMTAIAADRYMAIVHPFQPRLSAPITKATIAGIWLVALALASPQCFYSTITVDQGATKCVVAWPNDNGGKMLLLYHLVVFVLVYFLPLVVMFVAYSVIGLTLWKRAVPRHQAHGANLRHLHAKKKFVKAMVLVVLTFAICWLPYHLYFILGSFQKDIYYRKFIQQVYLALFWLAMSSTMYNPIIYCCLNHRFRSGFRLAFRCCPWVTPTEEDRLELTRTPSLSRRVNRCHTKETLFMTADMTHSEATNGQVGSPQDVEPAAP
Nature of the assay: Tested for antagonist activity at NK-2 tachykinin receptors in hamster trachea. In kind it is functional. The conditions noted are these: for Kb: read-out: pA2 (converted). Summed up:
as §1

A short description of assay [3]: Tested for capacity factors by reversed phase HPLC (C18, solvent system 1).
In assay [4] the target is T1, Substance-K receptor. Nature of the assay: Tested for antagonist activity at NK-2 tachykinin receptors in rabbit pulmonary artery. The note with it: read-out: pA2 (converted).
For assay [5], the target named is T3, Substance-K receptor (Oryctolagus cuniculus) (UniProt P79218).
T3 sequence (whole entry): T1 sequence (P79218 whole entry)

Assay [6] has as its target T3, Substance-K receptor (Oryctolagus cuniculus). The note with it: filed as agonist.

Where a SMILES comes first, the peptide text is derived from it. [ ]: non-standard residue; d: D form. Cha = N[C@@H](CC1CCCCC1)C(=O)O; βAla = NCCC(=O)O

`CC(C)C[C@@H]1CN[C@@H](CC(N)=O)C(=O)N[C@@H](CCC(N)=O)C(=O)N[C@@H](Cc2c[nH]c3ccccc23)C(=O)N[C@@H](Cc2ccccc2)C(=O)NCCC(=O)N1`: the Kb at Substance-K receptor [1] was 692 nM; on Substance-K receptor [2] it was 110 nM.
The matching figures for `CSCC[C@@H]1NC[C@@H](CC(C)C)NC(=O)CCNC(=O)[C@H](Cc2ccccc2)NC(=O)[C@H](Cc2c[nH]c3ccccc23)NC(=O)[C@H](CCC(N)=O)NC1=O`: 224 nM and 12.9 nM.
Turning to `CC(C)C[C@@H]1CN[C@@H](CC(C)C)C(=O)N[C@H](CCC(N)=O)C(=O)N[C@@H](Cc2c[nH]c3ccccc23)C(=O)N[C@H](Cc2ccccc2)C(=O)NCCC(=O)N1`, the k' in assay [3] came out at 9.9.
In the case of `CC(C)C[C@@H]1CN[C@@H](Cc2ccccc2)C(=O)N[C@@H](CCC(N)=O)C(=O)N[C@@H](Cc2c[nH]c3ccccc23)C(=O)N[C@@H](Cc2ccccc2)C(=O)NCCC(=O)N1`, the figures for the Kb on Substance-K receptor [1] and at Substance-K receptor [2] were 79.4 nM and 18.6 nM, respectively.
The compound `CC(C)C[C@@H]1CN[C@@H](Cc2ccccc2)C(=O)N[C@H](CCC(N)=O)C(=O)N[C@@H](Cc2c[nH]c3ccccc23)C(=O)N[C@H](Cc2ccccc2)C(=O)NCCC(=O)N1` displayed a k' in assay [3] of 10.5.
In the case of `CC(C)C[C@@H]1NC(=O)CCNC(=O)[C@H](Cc2ccccc2)NC(=O)[C@H](Cc2c[nH]c3ccccc23)NC(=O)[C@H](CCC(N)=O)NC(=O)[C@H](CC2CCCCC2)NC1=O` (cyclo([Cha]QWF[βAla]L)), the results for the Kb at Substance-K receptor [1] and on Substance-K receptor [2] were 1450 nM and 31.6 nM, respectively.
Regarding `CC(C)C[C@@H]1CN[C@@H](CC(N)=O)C(=O)N[C@H](CCC(N)=O)C(=O)N[C@@H](Cc2c[nH]c3ccccc23)C(=O)N[C@H](Cc2ccccc2)C(=O)NCCC(=O)N1`, the k' in assay [3] came to 7.7.
On the same count and under the same terms, the same measure for `CC(C)C[C@@H]1CN[C@@H](CC(=O)O)C(=O)N[C@H](CCC(N)=O)C(=O)N[C@@H](Cc2c[nH]c3ccccc23)C(=O)N[C@H](Cc2ccccc2)C(=O)NCCC(=O)N1`: 7.9; for `CC(C)C[C@@H]1CN[C@@H](Cc2ccc3ccccc3c2)C(=O)N[C@H](CCC(N)=O)C(=O)N[C@@H](Cc2c[nH]c3ccccc23)C(=O)N[C@H](Cc2ccccc2)C(=O)NCCC(=O)N1`: 12.
On the same count and under the same terms, the same measure for `CC(C)C[C@@H]1CN[C@@H](CC2CCCCC2)C(=O)N[C@H](CCC(N)=O)C(=O)N[C@@H](Cc2c[nH]c3ccccc23)C(=O)N[C@H](Cc2ccccc2)C(=O)NCCC(=O)N1`: 11.6.
As to `CC(C)C[C@@H]1CN(C)[C@@H](CC2CCCCC2)C(=O)N[C@@H](CCC(N)=O)C(=O)N[C@@H](Cc2c[nH]c3ccccc23)C(=O)N[C@@H](Cc2ccccc2)C(=O)NCCC(=O)N1`, the Kb was 117 nM on Substance-K receptor [1] and 3.8 nM on Substance-K receptor [2].
Consider `CC(C)C[C@@H]1CN[C@@H](CCC(=O)NCc2ccccc2)C(=O)N[C@@H](CCC(N)=O)C(=O)N[C@@H](Cc2c[nH]c3ccccc23)C(=O)N[C@@H](Cc2ccccc2)C(=O)NCCC(=O)N1`, for which the Kb at Substance-K receptor [1] is 15.5 nM; on Substance-K receptor [2], 0.55 nM.
For the compound `CC(C)C[C@@H]1CN(C)[C@@H](CC2CCCCC2)C(=O)N[C@H](CCC(N)=O)C(=O)N[C@@H](Cc2c[nH]c3ccccc23)C(=O)N[C@H](Cc2ccccc2)C(=O)NCCC(=O)N1`, the k' in assay [3] was determined as 13.1.
`CC(C)C[C@@H]1CN[C@@H](Cc2ccc3ccccc3c2)C(=O)N[C@@H](CCC(N)=O)C(=O)N[C@@H](Cc2c[nH]c3ccccc23)C(=O)N[C@@H](Cc2ccccc2)C(=O)NCCC(=O)N1`: the pA2 at Substance-K receptor [1] came to 7.37; on Substance-K receptor [2], 8.79.
`CC(C)C[C@@H]1CN[C@@H](CCCCNC(=O)OCc2ccccc2)C(=O)N[C@@H](CCC(N)=O)C(=O)N[C@@H](Cc2c[nH]c3ccccc23)C(=O)N[C@@H](Cc2ccccc2)C(=O)NCCC(=O)N1`: the Kb at Substance-K receptor [1] was 129 nM; on Substance-K receptor [2], 6.76 nM.
Consider `CC(C)C[C@@H]1CN[C@@H](CCCCNC(=O)OCc2ccccc2)C(=O)N[C@H](CCC(N)=O)C(=O)N[C@@H](Cc2c[nH]c3ccccc23)C(=O)N[C@H](Cc2ccccc2)C(=O)NCCC(=O)N1`, for which the k' in assay [3] amounted to 11.9.
As to `CC(C)C[C@@H]1CN[C@@H](CCCCN)C(=O)N[C@@H](CCC(N)=O)C(=O)N[C@@H](Cc2c[nH]c3ccccc23)C(=O)N[C@@H](Cc2ccccc2)C(=O)NCCC(=O)N1`, the Kb on Substance-K receptor [2] is 309 nM.
As for `CC(C)C[C@@H]1CN[C@@H](CC2CCCCC2)C(=O)N[C@@H](CCC(N)=O)C(=O)N[C@@H](Cc2c[nH]c3ccccc23)C(=O)N[C@@H](Cc2ccccc2)C(=O)NCCC(=O)N1`, the values for the Kb at Substance-K receptor [4] and at Substance-K receptor [2] were 38.9 nM and 0.871 nM, respectively.
With `CC(C)C[C@@H]1CN[C@@H](CC(=O)O)C(=O)N[C@@H](CCC(N)=O)C(=O)N[C@@H](Cc2c[nH]c3ccccc23)C(=O)N[C@@H](Cc2ccccc2)C(=O)NCCC(=O)N1`, the Kb on Substance-K receptor [1] was 1070 nM; at Substance-K receptor [2], 67.6 nM.
As to `CC(C)C[C@@H]1CN[C@@H](CC(C)C)C(=O)N[C@@H](CCC(N)=O)C(=O)N[C@@H](Cc2c[nH]c3ccccc23)C(=O)N[C@@H](Cc2ccccc2)C(=O)NCCC(=O)N1`, the Kb at Substance-K receptor [1] is 112 nM; on Substance-K receptor [2] it was 15.8 nM.
Turning to `CC(C)C[C@@H]1CN[C@@H](CCC(=O)NCc2ccccc2)C(=O)N[C@H](CCC(N)=O)C(=O)N[C@@H](Cc2c[nH]c3ccccc23)C(=O)N[C@H](Cc2ccccc2)C(=O)NCCC(=O)N1`, the k' in assay [3] is 11.1.
In assay [5], `CC(C)C[C@@H]1CN[C@@H](CCCCN)C(=O)N[C@H](CCC(N)=O)C(=O)N[C@@H](Cc2c[nH]c3ccccc23)C(=O)N[C@H](Cc2ccccc2)C(=O)NCCC(=O)N1` gave a pD2 of 5.96. The same compound gave a k' in assay [3] of 6.8. For the same compound, in assay [6], the pA2 result is “Agonist”.
In turn, `CSCC[C@@H]1NC[C@@H](CC(C)C)NC(=O)CCNC(=O)[C@@H](Cc2ccccc2)NC(=O)[C@H](Cc2c[nH]c3ccccc23)NC(=O)[C@@H](CCC(N)=O)NC1=O` displayed a k' in assay [3] of 9.6.
